High-throughput results deposited in PubChem by several laboratories.
In the library only some 1.1% were active in any assay of this set; here they are far more common.
KLK5 inh: human KLK5 protease inhibitors, primary screen, biochemical, 1536-well; Kallikrein-5 (Homo sapiens), Q9Y337; recombinant hK5, fluorogenic AMC substrate cleavage; inhibition, % at 5 µM; hit rate 0.59% among 210,000; AID 873, 2007;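 active = inhibition of 40% or more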
Calb biofilm kill: clotrimazole potentiators killing C. albicans biofilm, primary screen, 4-compound mixtures. AID 1242, 2008. hit rate 0.02% among 120,000. inhibition, % at 7.6 µM. C. albicans biofilm persisters + clotrimazole, fluorescence viability; primary screen in compound mixtures of four per well;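 note: compounds exposed to preformed 24 h biofilms for 48 h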
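Test system: C. albicans biofilms. Buffer or medium: RPMI/MOPS medium, pH 7.0. Timing: 48 h compound exposure at 37 °C. Technique: Alamar Blue fluorescence. Evaluation: percent inhibition of biofilm viability.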
FXIa inh 1536: human FXIa protease inhibitors, primary screen, biochemical, 1536-well. Coagulation factor XI (Homo sapiens), P03951. purified FXIa, Boc-Glu-Ala-Arg-AMC fluorogenic substrate. inhibition, % at 5 µM. hit rate 0.14% among 220,000. AID 798, 2007;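 active = inhibition of at least 40%; inactive = inhibition below 40%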;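 note: fluorescence of freed AMC excited at 355 nm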
Target sequence (P03951 19-387 limits assumed): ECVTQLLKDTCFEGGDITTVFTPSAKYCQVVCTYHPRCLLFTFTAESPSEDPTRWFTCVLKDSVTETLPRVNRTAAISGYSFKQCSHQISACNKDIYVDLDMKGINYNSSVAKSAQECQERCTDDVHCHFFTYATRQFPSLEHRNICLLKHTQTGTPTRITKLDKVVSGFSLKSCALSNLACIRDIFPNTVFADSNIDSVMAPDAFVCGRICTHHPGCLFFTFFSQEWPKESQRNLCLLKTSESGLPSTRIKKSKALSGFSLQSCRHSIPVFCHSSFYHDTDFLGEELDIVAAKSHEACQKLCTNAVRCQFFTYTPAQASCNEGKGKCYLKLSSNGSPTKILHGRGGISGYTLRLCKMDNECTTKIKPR
Target sequence (P03951 388-625 limits assumed): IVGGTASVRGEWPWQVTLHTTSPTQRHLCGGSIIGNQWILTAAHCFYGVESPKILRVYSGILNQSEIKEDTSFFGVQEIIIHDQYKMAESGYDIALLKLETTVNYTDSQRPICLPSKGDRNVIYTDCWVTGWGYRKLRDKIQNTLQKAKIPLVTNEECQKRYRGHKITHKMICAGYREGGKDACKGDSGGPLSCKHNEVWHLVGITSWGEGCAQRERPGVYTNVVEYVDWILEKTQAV
Lipid droplet: inhibitors of hepatocyte lipid droplet formation, primary screen, imaging, high-throughput imaging, BODIPY stain. AML12 mouse hepatocytes, oleate lipid droplets. inhibition, % at 6.5 µM. hit rate 0.4% among 240,000;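 active = lipid droplet intensity inhibited by at least 50%, with more than 500 cells counted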
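Assay system: AML12 hepatocytes (mouse); Probe or stimulus: oleic acid at 100 µM to induce lipid droplet formation; Dosing: compound at 6.5 µM only; Schedule: compound with oleate, overnight; Detection: fluorescence imaging, 20x objective, two fields per well; Measure: % inhibition of lipid droplet signal.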
thrombin 1536: human alpha-thrombin inhibitors, primary screen, counter-screen for coagulation protease inhibitor project, biochemical, 1536-well, fluorogenic AMC substrate. AID 1046, 2008. inhibition, % at 5 µM. hit rate 0.26% among 220,000. Boc-VPR-AMC fluorogenic substrate cleavage;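 active = inhibition at or above 40%; inactive = inhibition below 40%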
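Material: human alpha-thrombin protein; Also added: Boc-VPR-AMC substrate, 15 µM final; Timing: enzyme reaction carried out at room temperature; Signal: fluorescence, ex 355 nm, em 460 nm; Measure: % inhibition of thrombin; Controls: enzyme without compound as high, wells lacking enzyme as low.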
FXIIa inh 1536: human FXIIa protease inhibitors, primary screen, biochemical, 1536-well; Coagulation factor XII (Homo sapiens), P00748; purified FXIIa, Boc-QGR-AMC fluorogenic substrate, 2 h; inhibition, % at 5 µM; hit rate 0.3% among 220,000; AID 800, 2007; in the data active = inhibition above about 40%
Hits are given with their value; . = inactive; / = no result shown.

SMILES	KLK5 inh	Calb biofilm kill	FXIa inh 1536	Lipid droplet	thrombin 1536	FXIIa inh 1536
O=C(Nc1ccc(CN2CCCCC2)cc1)c1sc2ccccc2c1Cl	.	.	.	.	.	.
Cc1ccc(OCc2cc(C(=O)N3CCN(CC(=O)NC(C)C)CC3)no2)cn1	/	/	/	.	/	/
Cn1c(CN2CCCCC2)nc2cc(NS(=O)(=O)c3ccc(Cl)cc3)ccc21	.	/	.	.	75.9	.
CC1CCN(S(=O)(=O)c2ccc3nc(-c4ccccn4)cc(C(=O)NCCN(C)Cc4ccccc4)c3c2)CC1	.	.	.	.	.	66
O=C(Nc1ccccc1[N+](=O)[O-])C1COc2ccccc2O1 (stereo not drawn)	/	/	/	.	/	/
CCN1CCN(c2ccc(S(=O)(=O)N3CCCCC3)cc2NC(=O)COc2ccc(F)cc2Cl)CC1	/	/	/	.	/	/
COc1ccccc1/C=C(/NC(=O)c1ccccc1)C(=O)NCCN1CCOCC1	/	/	/	.	/	/
CCCc1cc(=O)oc2cc(OCC(=O)NCCCn3ccnc3)c(Cl)cc12	/	/	/	.	/	/
COc1cc(CC(=O)OCC(=O)N2CCCCC2C)cc(OC)c1OC (stereo not drawn)	/	/	/	.	/	/
c1ccc(CCC2CCCCN2Cc2nc(-c3ccc4c(c3)OCO4)no2)nc1 (stereo not drawn)	/	.	.	.	.	.
Cc1ccc(OCC(=O)N2CCC(N3CCCCCC3)CC2)cc1	.	/	.	.	42	.
Cc1ccc(/C=c2\sc3nc(-c4ccco4)nn3c2=O)o1	.	/	.	.	.	.
CCn1c(SCC(=O)Nc2nccs2)nnc1-c1ccccc1	40.7	/	.	.	.	.
O=C(CSc1ncn[nH]1)N/N=C/c1ccc(C(F)(F)F)cc1	/	/	/	.	/	/
Cn1c(=N)n(CC(=O)c2cccs2)c2ccccc21	45.0	/	.	/	.	.
Cc1ccc2nc(Cl)c(C#N)cc2c1	.	.	.	.	.	.
Cc1cc(/C=C\c2ccccc2)nc2ccccc12	50	.	.	.	.	.
N#C/C(=N\O)c1nc2ccccc2s1	43	.	.	.	.	.
CCN(CC)CCNC(CC(=O)Nc1ccc(Cl)cc1Cl)C(=O)O (stereo not drawn)	.	.	.	63	.	.
COc1ccccc1CNC(=O)c1cn(C)c2ccc(S(=O)(=O)N3CCCC3)cc2c1=O	.	.	.	.	45	.
CCCOc1ccc(-c2nc(SCc3ccccc3)[nH]c(=O)c2C#N)cc1OC	/	/	/	.	/	/
CCC(=O)N1c2ccccc2NC2=C(C(=O)CCC2)C1c1ccc(N(C)C)cc1 (stereo not drawn)	43	/	.	/	.	.
O=C(O)CCCC(=O)Nc1ccc(Br)cc1	.	/	.	.	.	.
OCCC1CN(Cc2ccncc2)CCN1C1CCCC1 (stereo not drawn)	/	.	.	.	.	.
CCN(Cc1ccccc1)C(=O)CCS(=O)(=O)c1ccc2c(c1)n(C)c(=O)c(=O)n2C	/	/	/	.	/	/
SMILES	KLK5 inh	Calb biofilm kill	FXIa inh 1536	Lipid droplet	thrombin 1536	FXIIa inh 1536
CCOC(=O)CSC1=C(C#N)C(c2ccc3c(c2)OCO3)CC(=O)N1 (stereo not drawn)	.	/	.	.	.	.
CN(C)S(=O)(=O)c1ccc(C(=O)NCc2ccc3[nH]c4c(c3c2)CCCC4)cc1	.	.	.	.	.	.
O=C1NN(c2ccccc2)C(=O)/C1=C\c1cccc(OC(=O)c2cccs2)c1	.	/	49	.	.	.
Cc1ccccc1NC(=S)c1ccc2ccccc2n1	/	/	/	.	/	/
O=C(Nc1ccc(Cl)c(C(F)(F)F)c1)N1CCCC(O)C1 (stereo not drawn)	.	/	.	.	.	42.0
CCCc1nc2n[nH]c(N)c2c2c1CCC2	.	/	.	/	.	55
O=C(NCCO)/C(=C\c1ccc(Br)cc1)NC(=O)c1cccs1	.	.	.	.	.	.
COc1ccc(CC(=O)Nc2ccc(N3CCCCC3)cc2)cc1	.	.	.	.	.	.
CCCC(C)C(=O)OCC(=O)NCc1ccc(OC)c(OC)c1 (stereo not drawn)	.	.	.	.	.	.
COCC(=O)N1CCC(Oc2ccc(C(=O)NCc3cc(C)n(C)n3)cc2)CC1	/	/	/	.	/	/
c1ccc(N2CCN(c3nnc(Cc4cccnc4)c4ccccc34)CC2)nc1	43	/	.	/	.	.
CS(=O)(=O)C1=NSC2=NC(=O)/C(=C\c3ccc(OC(=O)c4ccco4)c(Br)c3)C(=N)N21	/	/	/	.	/	/
CCn1cc(C(=O)NCc2ccco2)c(=O)c2cc(S(=O)(=O)N3CCCC3)ccc21	.	.	.	.	83	.
CCC(C)NC(=O)C1CN(S(=O)(=O)c2ccccc2)CCN1S(=O)(=O)c1ccccc1 (stereo not drawn)	.	/	.	/	.	41
COc1ccc(NC(=O)c2cc3ccccc3o2)cc1OC	/	/	/	.	/	/
Cc1cccc(/C=N/Nc2cc(N3CCOCC3)nc(N3CCOCC3)n2)c1	.	.	.	130	.	.
COc1ccc(-n2c(O)c(C=Nc3ccccc3)c3ccccc3c2=O)cc1	.	.	.	.	40	.
C=C(C)CC1N(c2cccc(OC)c2)C(=O)C2C(C(=O)O)C3C=CC21O3 (stereo not drawn)	45	/	.	/	.	.
COc1cc(OC)c(C(=O)Nc2ccc(C(=O)c3ccccc3)cc2)cc1OC	/	/	/	.	/	/
COc1ccc(Cn2nnnc2C(c2cc(OC)ccc2OC)N2CCC(C(N)=O)CC2)cc1 (stereo not drawn)	70	/	.	/	.	.
OC(CN1C2=NCCN2c2ccccc21)c1ccc(Br)cc1 (stereo not drawn)	52.9	/	.	/	.	.
